Results: ChEMBL document CHEMBL2331520, “Synthesis, surface tension properties and antibacterial activities of amphiphilic D-galactopyranose derivatives” (Eur J Med Chem, 2013)
Converted amounts (≈) assume the structure as drawn.

Legend:
Sinorhizobium meliloti = assay: Antibacterial activity against Sinorhizobium meliloti Rm1021 assessed as growth inhibition at 30 degC after 24 hrs by liquid broth dilution method; type: functional; settings: Rm1021, 24 h
How it was run: (§1)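 Strains kept at -80 °C in LB broth with 20% glycerol and grown from 1% (v/v) stock in nutritive broth (yeast extract 1 g/L, meat extract 2 g/L, peptone 5 g/L, NaCl 5 g/L) at 30 °C. Overnight culture adjusted to 0.5 McFarland (~1.5 × 10⁸ cfu/mL). Compound stock 1 g/L in DMSO, serially diluted in broth 1:2 to 1:512, mixed 1:1 with inoculum. Incubation 24 h, 150 rpm, 30 °C. OD600 read; MIC = lowest concentration with no OD increase in all replicates versus negative control.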

Staphylococcus aureus = assay: Antibacterial activity against Staphylococcus aureus subsp aureus CIP 53.154 assessed as growth inhibition at 30 degC after 24 hrs by liquid broth dilution method; type: functional; settings: CIP 53.154, 24 h; how it was run: as §1
[1] = system: Mycolicibacterium smegmatis; assay: Antibacterial activity against Mycobacterium smegmatis CIP 73.26 assessed as growth inhibition at 37 degC after 24 hrs by liquid broth dilution method; type: functional; settings: CIP 73.26, 24 h
How it was run: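 Inoculum at 0.5 McFarland (~1.5 × 10⁸ cfu/mL). DMSO stock (1 g/L) serially diluted in the same medium 1:2 to 1:512. Shaken 24 h at 150 rpm, 37 °C. MIC = lowest concentration with no OD600 rise in any replicate versus negative control.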

Micrococcus luteus = assay: Antibacterial activity against Micrococcus luteus CIP 53.45 assessed as growth inhibition at 30 degC after 24 hrs by liquid broth dilution method; type: functional; settings: CIP 53.45, 24 h; how it was run: as §1
Escherichia coli = assay: Antibacterial activity against Escherichia coli ATCC 10536 assessed as growth inhibition at 30 degC after 24 hrs by liquid broth dilution method; type: functional; settings: ATCC 10536, 24 h; how it was run: as §1
Enterobacter cloacae = assay: Antibacterial activity against Enterobacter cloacae ATCC 13047 assessed as growth inhibition at 30 degC after 24 hrs by liquid broth dilution method; type: functional; settings: ATCC 13047, 24 h; how it was run: as §1
[2] = system: Geobacillus stearothermophilus; assay: Antibacterial activity against Bacillus stearothermophilus ATTC 12980 assessed as growth inhibition at 30 degC after 24 hrs by liquid broth dilution method; type: functional; settings: ATTC 12980, 24 h; how it was run: as §1
Citrobacter freundii = assay: Antibacterial activity against Citrobacter freundii ATCC 6750 assessed as growth inhibition at 30 degC after 24 hrs by liquid broth dilution method; type: functional; settings: ATCC 6750, 24 h; how it was run: as §1
Pseudomonas aeruginosa = assay: Antibacterial activity against Pseudomonas aeruginosa CIP A22 assessed as growth inhibition at 30 degC after 24 hrs by liquid broth dilution method; type: functional; settings: CIP A22, 24 h; how it was run: as §1
Dickeya chrysanthemi = assay: Antibacterial activity against Erwinia chrysanthemi EC3937 assessed as growth inhibition at 30 degC after 24 hrs by liquid broth dilution method; type: functional; settings: EC3937, 24 h; how it was run: as §1
[3] = Gamma critical micelle concentration of the compound by wilhelmy method; type: physicochemical
How it was run: (§2)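 Wilhelmy plate method at 293 K. Concentrated solution added stepwise from a syringe into ultrapure water, stirred gently 30 s after each addition, then equilibrium surface tension read. Each value is the mean of at least three measurements (SD within ±1.5% of mean). Transducer precision 0.1 mN/m; platinum plate flame-cleaned. Surface tension plotted against molar concentration to give CMC and γCMC.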

[4] = Critical micelle concentration of the compound by wilhelmy method; type: physicochemical; how it was run: as §2

MIC (Sinorhizobium meliloti) [µg/mL]	MIC (Staphylococcus aureus) [µg/mL]	MIC [1] [µg/mL]	MIC (Micrococcus luteus) [µg/mL]	MIC (Escherichia coli) [µg/mL]	MIC (Enterobacter cloacae) [µg/mL]	MIC [2] [µg/mL]	MIC (Citrobacter freundii) [µg/mL]	MIC (Pseudomonas aeruginosa) [µg/mL]	MIC (Dickeya chrysanthemi) [µg/mL]	gammaCMC [3]	CMC [4]	Compound
62.5 (≈ 120 µM)	125 (≈ 240 µM)	62.5 (≈ 120 µM)	31.2 (≈ 60 µM)	62.5 (≈ 120 µM)	62.5 (≈ 120 µM)	62.5 (≈ 120 µM)	62.5 (≈ 120 µM)	125 (≈ 240 µM)	62.5 (≈ 120 µM)			CCCCCCCCCCCCOc1ccc(OC[C@H]2O[C@@H]3OC(C)(C)O[C@@H]3[C@H]3OC(C)(C)O[C@H]32)cc1
62.5 (≈ 142 µM)	125 (≈ 284 µM)	62.5 (≈ 142 µM)	62.5 (≈ 142 µM)	62.5 (≈ 142 µM)	62.5 (≈ 142 µM)	62.5 (≈ 142 µM)	125 (≈ 284 µM)	62.5 (≈ 142 µM)	62.5 (≈ 142 µM)	54 mN/meter	3.1 mmol/L	CCCCCCCCCCCCOc1ccc(OC[C@H]2O[C@H](O)[C@H](O)[C@@H](O)[C@H]2O)cc1
62.5 (≈ 173 µM)	125 (≈ 347 µM)	62.5 (≈ 173 µM)	62.5 (≈ 173 µM)	62.5 (≈ 173 µM)	62.5 (≈ 173 µM)	62.5 (≈ 173 µM)	125 (≈ 347 µM)	125 (≈ 347 µM)	62.5 (≈ 173 µM)	30 mN/meter	0.06 mmol/L	CCCCCCCCOCC#CCOC[C@H]1O[C@H](O)[C@H](O)[C@@H](O)[C@H]1O
≥ 250	≥ 250	≥ 250	≥ 250	≥ 250	≥ 250	≥ 250	≥ 250	≥ 250	≥ 250			CCCCCCCCOC[C@H]1O[C@@H]2OC(C)(C)O[C@@H]2[C@H]2OC(C)(C)O[C@H]21
62.5 (≈ 135 µM)	125 (≈ 269 µM)	62.5 (≈ 135 µM)	62.5 (≈ 135 µM)	62.5 (≈ 135 µM)	62.5 (≈ 135 µM)	62.5 (≈ 135 µM)	125 (≈ 269 µM)	125 (≈ 269 µM)	62.5 (≈ 135 µM)			CCCCCCCCOc1ccc(OC[C@H]2O[C@@H]3OC(C)(C)O[C@@H]3[C@H]3OC(C)(C)O[C@H]32)cc1
≥ 250	≥ 250	≥ 250	≥ 250	≥ 250	≥ 250	≥ 250	≥ 250	≥ 250	≥ 250	28 mN/meter	12 mmol/L	CCCCCCCCOC[C@H]1O[C@H](O)[C@H](O)[C@@H](O)[C@H]1O
62.5 (≈ 149 µM)	125 (≈ 297 µM)	62.5 (≈ 149 µM)	15.6 (≈ 37.1 µM)	62.5 (≈ 149 µM)	62.5 (≈ 149 µM)	31.2 (≈ 74.3 µM)	62.5 (≈ 149 µM)	62.5 (≈ 149 µM)	62.5 (≈ 149 µM)	48 mN/meter	0.023 mmol/L	CCCCCCCCCCCCOCCCCOC[C@H]1O[C@H](O)[C@H](O)[C@@H](O)[C@H]1O
62.5 (≈ 142 µM)	125 (≈ 284 µM)	62.5 (≈ 142 µM)	62.5 (≈ 142 µM)	62.5 (≈ 142 µM)	62.5 (≈ 142 µM)	62.5 (≈ 142 µM)	62.5 (≈ 142 µM)	62.5 (≈ 142 µM)	62.5 (≈ 142 µM)			CCCCCCCCOCC#CCOC[C@H]1O[C@@H]2OC(C)(C)O[C@@H]2[C@H]2OC(C)(C)O[C@H]21
62.5 (≈ 141 µM)	125 (≈ 281 µM)	62.5 (≈ 141 µM)	62.5 (≈ 141 µM)	62.5 (≈ 141 µM)	62.5 (≈ 141 µM)	62.5 (≈ 141 µM)	62.5 (≈ 141 µM)	62.5 (≈ 141 µM)	62.5 (≈ 141 µM)			CCCCCCCCOCCCCOC[C@H]1O[C@@H]2OC(C)(C)O[C@@H]2[C@H]2OC(C)(C)O[C@H]21
62.5 (≈ 125 µM)	125 (≈ 250 µM)	31.2 (≈ 62.4 µM)	15.6 (≈ 31.2 µM)	62.5 (≈ 125 µM)	62.5 (≈ 125 µM)	31.2 (≈ 62.4 µM)	62.5 (≈ 125 µM)	62.5 (≈ 125 µM)	62.5 (≈ 125 µM)			CCCCCCCCCCCCOCCCCOC[C@H]1O[C@@H]2OC(C)(C)O[C@@H]2[C@H]2OC(C)(C)O[C@H]21
< 0.98	< 0.98	1.95 (≈ 6.03 µM)	< 0.98	< 0.98	< 0.98	3.9 (≈ 12.1 µM)	7.8 (≈ 24.1 µM)	1.95 (≈ 6.03 µM)	0.98 (≈ 3.03 µM)			O=C(N[C@H](CO)[C@H](O)c1ccc([N+](=O)[O-])cc1)C(Cl)Cl [CHLORAMPHENICOL]
62.5 (≈ 163 µM)	125 (≈ 325 µM)	62.5 (≈ 163 µM)	62.5 (≈ 163 µM)	62.5 (≈ 163 µM)	62.5 (≈ 163 µM)	62.5 (≈ 163 µM)	125 (≈ 325 µM)	125 (≈ 325 µM)	62.5 (≈ 163 µM)	Not Active	Not Active	CCCCCCCCOc1ccc(OC[C@H]2O[C@H](O)[C@H](O)[C@@H](O)[C@H]2O)cc1
62.5 (≈ 171 µM)	125 (≈ 343 µM)	62.5 (≈ 171 µM)	62.5 (≈ 171 µM)	62.5 (≈ 171 µM)	62.5 (≈ 171 µM)	62.5 (≈ 171 µM)	125 (≈ 343 µM)	62.5 (≈ 171 µM)	62.5 (≈ 171 µM)	30 mN/meter	0.3 mmol/L	CCCCCCCCOCCCCOC[C@H]1O[C@H](O)[C@H](O)[C@@H](O)[C@H]1O
≥ 250	≥ 250	≥ 250	≥ 250	≥ 250	≥ 250	≥ 250	≥ 250	≥ 250	≥ 250	Not Active	Not Active	CCCCCCCCCCCCOC[C@H]1O[C@H](O)[C@H](O)[C@@H](O)[C@H]1O
31.2 (≈ 75 µM)	62.5 (≈ 150 µM)	62.5 (≈ 150 µM)	3.91 (≈ 9.39 µM)	62.5 (≈ 150 µM)	62.5 (≈ 150 µM)	7.81 (≈ 18.7 µM)	62.5 (≈ 150 µM)	62.5 (≈ 150 µM)	62.5 (≈ 150 µM)	35 mN/meter	0.032 mmol/L	CCCCCCCCCCCCOCC#CCOC[C@H]1O[C@H](O)[C@H](O)[C@@H](O)[C@H]1O
62.5 (≈ 126 µM)	125 (≈ 252 µM)	62.5 (≈ 126 µM)		62.5 (≈ 126 µM)	62.5 (≈ 126 µM)	15.6 (≈ 31.4 µM)	62.5 (≈ 126 µM)	62.5 (≈ 126 µM)	62.5 (≈ 126 µM)			CCCCCCCCCCCCOCC#CCOC[C@H]1O[C@@H]2OC(C)(C)O[C@@H]2[C@H]2OC(C)(C)O[C@H]21
≥ 250	≥ 250	≥ 250	≥ 250	≥ 250	≥ 250	≥ 250	≥ 250	≥ 250	≥ 250			CCCCCCCCCCCCOC[C@H]1O[C@@H]2OC(C)(C)O[C@@H]2[C@H]2OC(C)(C)O[C@H]21
